Measured values reported in ChEMBL document CHEMBL1148330, “Synthesis and biological evaluation of 14-alkoxymorphinans. 21. Novel 4-alkoxy and 14-phenylpropoxy derivatives of the mu opioid receptor antagonist cyprodime” (J Med Chem, 2004).

Tests used:
[1] = molecular target: Kappa-type opioid receptor (Rattus norvegicus, UniProt P34975); assay: Binding affinity determined by displacing [3H]U69,593 from Opioid receptor kappa 1 in rat brain membranes; type: cell membranes
How it was run: (§1)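 Competitive radioligand binding in rat brain membranes: [3H]DAMGO (µ), [3H][Ile5,6]deltorphin II (δ), [3H]U69,593 (κ). Ki reported as mean ± SEM. Selectivity ratios are Ki δ/Ki µ and Ki κ/Ki µ.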

Mu-type opioid receptor [2] = molecular target: Mu-type opioid receptor (Rattus norvegicus, UniProt P33535); assay: Binding affinity determined by displacing [3H]DAMGO from Opioid receptor mu 1 in rat brain membranes; type: cell membranes; how it was run: as §1
Sequence of Mu-type opioid receptor (Rattus norvegicus, UniProt P33535) (P33535 whole entry): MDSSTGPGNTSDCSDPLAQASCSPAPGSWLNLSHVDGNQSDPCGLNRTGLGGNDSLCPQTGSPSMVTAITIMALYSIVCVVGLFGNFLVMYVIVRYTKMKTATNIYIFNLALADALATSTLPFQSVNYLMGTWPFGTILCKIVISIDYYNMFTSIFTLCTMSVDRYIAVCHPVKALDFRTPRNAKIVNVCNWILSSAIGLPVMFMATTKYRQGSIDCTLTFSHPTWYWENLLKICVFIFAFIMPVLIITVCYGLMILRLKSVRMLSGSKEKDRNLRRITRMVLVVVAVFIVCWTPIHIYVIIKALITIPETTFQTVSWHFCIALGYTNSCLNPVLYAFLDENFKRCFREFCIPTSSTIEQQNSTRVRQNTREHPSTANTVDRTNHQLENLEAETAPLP

[3] = molecular target: Opioid receptors; mu & delta (Rattus norvegicus) (UniProt P33533+P33535); assay: Selectivity ratio of binding affinities between delta opioid receptors and mu opioid receptors in rat brain membranes; type: cell membranes; how it was run: as §1
Sequence of Opioid receptors; mu & delta (Rattus norvegicus) (P33533 whole entry, looked up): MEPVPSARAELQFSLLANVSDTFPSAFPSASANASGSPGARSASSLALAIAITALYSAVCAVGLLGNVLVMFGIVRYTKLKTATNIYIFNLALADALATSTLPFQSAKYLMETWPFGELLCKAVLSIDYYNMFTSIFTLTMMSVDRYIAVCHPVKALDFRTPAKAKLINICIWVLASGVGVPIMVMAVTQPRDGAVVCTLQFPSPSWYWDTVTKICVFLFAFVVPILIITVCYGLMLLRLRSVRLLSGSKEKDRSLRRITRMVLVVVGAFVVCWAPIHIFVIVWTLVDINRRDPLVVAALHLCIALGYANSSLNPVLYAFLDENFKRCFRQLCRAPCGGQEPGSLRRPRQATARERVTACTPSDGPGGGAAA
Sequence of Opioid receptors; mu & delta (Rattus norvegicus) (P33535 whole entry, looked up): as the sequence (P33535 whole entry) above

Rattus norvegicus = species: Rattus norvegicus; assay: Selectivity ratio of binding affinities between kappa opioid receptors and mu opioid receptors in rat brain membranes; type: cell membranes; how it was run: as §1
[4] = molecular target: T1, Delta-type opioid receptor (Homo sapiens, UniProt P41143); assay: Percent maximal stimulation of [35S]GTP-gamma-S, binding to recombinant human opioid receptor delta 1 expressed in CHO cells; type: functional, cell-based
T1 sequence (P41143 whole entry): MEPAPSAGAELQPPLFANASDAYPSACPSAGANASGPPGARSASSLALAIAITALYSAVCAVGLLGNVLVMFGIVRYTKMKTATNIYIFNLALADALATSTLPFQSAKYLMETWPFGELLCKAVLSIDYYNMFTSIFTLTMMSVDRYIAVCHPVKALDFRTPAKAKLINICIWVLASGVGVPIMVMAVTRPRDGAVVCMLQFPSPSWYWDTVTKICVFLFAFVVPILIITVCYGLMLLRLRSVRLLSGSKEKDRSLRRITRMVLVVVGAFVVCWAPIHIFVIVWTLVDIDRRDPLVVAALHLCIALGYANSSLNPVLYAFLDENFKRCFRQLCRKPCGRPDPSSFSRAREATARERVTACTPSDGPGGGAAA
How it was run: (§2)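 Membranes from CHO cells stably expressing human µ, δ or κ opioid receptor, incubated with varying concentrations of compound in a [35S]GTPγS binding assay. Emax is % maximal stimulation of [35S]GTPγS binding. EC50 is the concentration giving 50% of the Emax value. Mean ± SEM.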

[5] = molecular target: T2, Kappa-type opioid receptor (Homo sapiens, UniProt P41145); assay: Concentration necessary to produce 50% of the Emax value, i.e. to stimulate [35S]GTP-gamma-S, binding to recombinant human Opioid receptor kappa 1 expressed in CHO cells; type: functional, cell-based; how it was run: as §2
T2 sequence (P41145 whole entry): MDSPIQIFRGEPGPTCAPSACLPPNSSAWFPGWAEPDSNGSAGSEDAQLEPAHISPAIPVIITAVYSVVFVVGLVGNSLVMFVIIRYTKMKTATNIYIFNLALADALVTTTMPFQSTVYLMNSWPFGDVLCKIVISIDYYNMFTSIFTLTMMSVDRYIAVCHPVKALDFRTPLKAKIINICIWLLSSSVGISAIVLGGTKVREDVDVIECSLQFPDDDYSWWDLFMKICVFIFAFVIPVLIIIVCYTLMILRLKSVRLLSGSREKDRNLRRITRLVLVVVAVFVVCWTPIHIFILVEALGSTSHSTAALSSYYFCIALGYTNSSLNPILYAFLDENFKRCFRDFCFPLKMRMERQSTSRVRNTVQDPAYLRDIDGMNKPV

[6] = molecular target: T2, Kappa-type opioid receptor; assay: Antagonistic activity against recombinant human Opioid receptor kappa 1 expressed in CHO cells when incubated with U69,593; type: functional, cell-based
How it was run: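 Membranes from CHO cells stably expressing the human κ opioid receptor, incubated with the agonist U69,593 in the presence of varying concentrations of compound. Antagonist Ke values reported as mean ± SEM.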

Mus musculus [7] = assay: Effective dose (sc) required for antinociceptive potency in vivo in the hotplate (HP) test in mice; type: functional
Mus musculus [8] = assay: Effective dose (sc) required for antinociceptive potency in vivo in the tail-flick (TF) test in mice; type: functional
Mus musculus [9] = assay: Effective dose (sc) required for antinociceptive potency in vivo in the paraphenylquinone writhing (PPQ) test in mice; type: functional
[10] = molecular target: T1, Delta-type opioid receptor; assay: Concentration necessary to produce 50% of the Emax value, i.e. to stimulate [35S]GTP-gamma-S, binding to recombinant human opioid receptor delta 1 expressed in CHO cells; type: functional, cell-based; how it was run: as §2
Mu-type opioid receptor [11] = molecular target: T3, Mu-type opioid receptor (Homo sapiens, UniProt P35372); assay: Concentration necessary to produce 50% of the Emax value, i.e. to stimulate [35S]GTP-gamma-S, binding to recombinant human Opioid receptor mu 1 expressed in CHO cells; type: functional, cell-based; how it was run: as §2
T3 sequence (P35372 whole entry): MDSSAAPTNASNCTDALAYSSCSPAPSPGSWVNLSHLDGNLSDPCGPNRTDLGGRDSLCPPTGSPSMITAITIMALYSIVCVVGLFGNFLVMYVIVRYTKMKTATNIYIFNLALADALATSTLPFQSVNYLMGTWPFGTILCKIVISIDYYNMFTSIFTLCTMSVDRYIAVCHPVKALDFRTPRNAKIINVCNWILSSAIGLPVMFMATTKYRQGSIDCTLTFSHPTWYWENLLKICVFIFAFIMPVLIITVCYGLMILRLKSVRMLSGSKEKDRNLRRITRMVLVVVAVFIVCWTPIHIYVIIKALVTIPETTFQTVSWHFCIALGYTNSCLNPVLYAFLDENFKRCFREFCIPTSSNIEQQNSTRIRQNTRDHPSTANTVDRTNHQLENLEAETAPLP

Mu-type opioid receptor [12] = molecular target: T3, Mu-type opioid receptor; assay: Percent maximal stimulation of [35S]GTP-gamma-S, binding to recombinant human Opioid receptor mu 1 expressed in CHO cells; type: functional, cell-based; how it was run: as §2
[13] = molecular target: T2, Kappa-type opioid receptor; assay: Percent maximal stimulation of [35S]GTP-gamma-S, binding to recombinant human Opioid receptor kappa 1 expressed in CHO cells; type: functional, cell-based; how it was run: as §2
Mu-type opioid receptor [14] = molecular target: T3, Mu-type opioid receptor; details: CHO

Sequence of Kappa-type opioid receptor (Rattus norvegicus, UniProt P34975) (P34975 whole entry): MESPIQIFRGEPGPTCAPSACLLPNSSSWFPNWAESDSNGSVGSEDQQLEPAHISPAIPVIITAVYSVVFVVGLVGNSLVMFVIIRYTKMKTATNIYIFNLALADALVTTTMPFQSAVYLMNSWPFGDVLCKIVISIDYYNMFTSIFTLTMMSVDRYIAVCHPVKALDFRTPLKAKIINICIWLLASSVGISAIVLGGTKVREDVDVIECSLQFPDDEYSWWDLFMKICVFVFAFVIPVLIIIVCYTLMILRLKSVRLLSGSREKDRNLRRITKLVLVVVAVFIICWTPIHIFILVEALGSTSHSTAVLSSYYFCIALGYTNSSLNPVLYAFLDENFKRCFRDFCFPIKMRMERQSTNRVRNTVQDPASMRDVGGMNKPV

Row | Compound | Ki [1] [µM] | Ki (Mu-type opioid receptor [2]) [µM] | Selectivity ratio [3] | Selectivity ratio (Rattus norvegicus) | Emax [4] [%] | EC50 [5] [µM] | Ke [6] [nM] | ED50 (Mus musculus [7]) [mg/kg] | ED50 (Mus musculus [8]) [mg/kg] | ED50 (Mus musculus [9]) [mg/kg] | EC50 [10] [µM] | EC50 (Mu-type opioid receptor [11]) [µM] | Emax (Mu-type opioid receptor [12]) [%] | Emax [13] [%] | Ke (Mu-type opioid receptor [14]) [nM]
1 | CCCCCCOc1cccc2c1[C@]13CCN(CC4CC4)[C@H](C2)[C@]1(OC)CCC(=O)C3 | 441 | 44.9 | 26 | 9.8 | – | – | – | – | – | – | – | – | – | – | –
2 | CCCCOc1cccc2c1[C@]13CCN(CC4CC4)[C@H](C2)[C@]1(OCCCc1ccccc1)CCC(=O)C3 | 150 | 14.9 | 16 | 10 | – | – | – | – | – | – | – | – | – | – | –
3 | COc1cccc2c1[C@]13CCN(CC4CC4)[C@H](C2)[C@]1(OCCCc1ccccc1)CCC(=O)C3 | 7.36 | 0.34 | 50 | 22 | 22 | > 10 | 2.52 | 0.3 | 0.28 | 0.06 | 0.0206 | 0.00197 | 35 | – | –
4 | COc1cccc2c1[C@]13CCN(CC4CC4)[C@H](C2)[C@]1(OC)CCC(=O)C3 [CYPRODIME] | 109 | 10.6 | 39 | 10 | 18 | 0.117 | 26.1 | – | – | – | 1.1 | – | 33 | 18.8 | 12.4
5 | O=C1CC[C@@]2(OCCCc3ccccc3)[C@H]3Cc4cccc(O)c4[C@@]2(CCN3CC2CC2)C1 | 5.84 | 0.4 | 13 | 15 | 49 | 0.00451 | – | 0.04 | 0.05 | 0.0014 | 0.00791 | 0.00347 | 35 | 45.8 | –
6 | CO[C@@]12CCC(=O)C[C@@]13CCN(CC1CC1)[C@@H]2Cc1cccc(OCCCc2ccccc2)c13 | 208 | 43.3 | 33 | 4.8 | – | – | – | – | – | – | – | – | – | – | –
7 | CO[C@@]12CCC(=O)C[C@@]13CCN(CC1CC1)[C@@H]2Cc1cccc(OCc2ccccc2)c13 | 56.8 | 11.6 | 18 | 4.9 | – | – | – | – | – | – | – | – | – | – | –
8 | O=C1CC[C@@]2(OCCCc3ccccc3)[C@H]3Cc4cccc5c4[C@@]2(CCN3CC2CC2)C1O5 (some centres undefined) | 22.8 | 0.84 | 55 | 27 | 17 | > 10 | 8.54 | 0.68 | 0.187 | 0.0094 | 0.0868 | 0.0098 | 43 | – | –
9 | CO[C@@]12CCC(=O)[C@]3(C)Oc4c(O)ccc5c4[C@@]31CCN(C)[C@@H]2C5 | – | – | – | – | – | – | – | 0.03 | 0.03 | 0.009 | – | – | – | – | –
10 | CCCCOc1cccc2c1[C@]13CCN(CC4CC4)[C@H](C2)[C@]1(OC)CCC(=O)C3 | 261 | 13.8 | 55 | 19 | 22 | > 10 | 120 | – | – | – | 1.61 | > 10 | – | – | 11.1
